Measured values: ChEMBL document CHEMBL1821616, “New insights into the structural requirements for pro-apoptotic agents based on 2,4-diaminoquinazoline, 2,4-diaminopyrido[2,3-d]pyrimidine and 2,4-diaminopyrimidine derivatives” (Eur J Med Chem, 2011)
Calls of active or inactive are those of the source. The rule behind the calls is not given here.

Assays:
T-24 [1] = assay: Induction of apoptosis in human T24 cells assessed as DNA fragmentation after 48 hrs by ELISA relative to control; type: functional
How it was run: (§1)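 DNA fragmentation was measured with the Cell Death Detection ELISA Plus kit after treatment of cultured tumour cells. The signal is expressed relative to untreated control cultures, which are set to 1.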

MDA-MB-231 [2] = assay: Cytotoxicity against human MDA-MB-231 cells assessed as cell survival at 100 uM after 72 hrs by neutral red dye assay; type: functional; settings: MDA-MB-231, 72 h, read-out: Survival
How it was run: (§2)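 HT-29 and T-24 cells were grown in McCoy's medium and MDA-MB-231 in Leibovitz, each with 10% FBS plus penicillin/streptomycin, as monolayers at 37 °C in 5% CO2. Compounds in DMSO (≤0.5% v/v final) were applied for 72 h. Survival was read by neutral red uptake against 0.5% DMSO-treated cells, as the mean of triplicates.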

HT-29 [3] = assay: Induction of apoptosis in human HT-29 cells assessed as DNA fragmentation after 48 hrs by ELISA relative to control; type: functional; how it was run: as §1
HT-29 [4] = assay: Cytotoxicity against human HT-29 cells after 72 hrs by neutral red dye assay; type: functional, cell-based; settings: HT-29, 72 h
How it was run: (§3)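 Human tumour cells were grown as monolayers with 10% FBS and penicillin/streptomycin at 37 °C in 5% CO2 (HT-29 and T-24 in McCoy's, MDA-MB-231 in Leibovitz). They were exposed to compound in DMSO (≤0.5% v/v final) at screening concentrations of 20 and 100 μM for 72 h and read by neutral red uptake. Survival is relative to cells given DMSO only, in triplicate.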

MDA-MB-231 [5] = assay: Cytotoxicity against human MDA-MB-231 cells after 72 hrs by neutral red dye assay; type: functional, cell-based; settings: MDA-MB-231, 72 h; how it was run: as §3
T-24 [6] = assay: Cytotoxicity against human T24 cells assessed as cell survival at 100 uM after 72 hrs by neutral red dye assay; type: functional; settings: T-24, 72 h, read-out: Survival; how it was run: as §2
HT-29 [7] = assay: Cytotoxicity against human HT-29 cells assessed as cell survival at 100 uM after 72 hrs by neutral red dye assay; type: functional; settings: HT-29, 72 h, read-out: Survival; how it was run: as §2
T-24 [8] = assay: Cytotoxicity against human T24 cells after 72 hrs by neutral red dye assay; type: functional, cell-based; settings: T-24, 72 h; how it was run: as §3
[9] = Cytotoxicity against human CRL8799 cells assessed as cell survival at 20 to 100 uM after 72 hrs by neutral red dye assay; type: cell-based; settings: read-out: Survival
How it was run: (§4)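 The non-tumoral lines were grown with 10% FBS plus penicillin/streptomycin, as monolayers at 37 °C in 5% CO2: CRL-8799 in MEG medium and CRL-11233 in BEGM. Compounds in DMSO (≤0.5% v/v final) were applied for 72 h. Survival was read by neutral red uptake against 0.5% DMSO solvent-treated controls, as the mean of triplicates.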

[10] = Cytotoxicity against human CRL11233 cells assessed as cell survival at 20 to 100 uM after 72 hrs by neutral red dye assay; type: cell-based; settings: read-out: Survival; how it was run: as §4
MDA-MB-231 [11] = assay: Induction of apoptosis in human MDA-MB-231 cells assessed as DNA fragmentation after 24 hrs by ELISA relative to control; type: functional; how it was run: as §1
HT-29 [12] = assay: Induction of apoptosis in human HT-29 cells assessed as caspase3 activation at IC50 after 48 hrs by FACS analysis relative to control; type: functional
How it was run: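 Active caspase-3 was detected by flow cytometry with a FITC anti-active-caspase-3 antibody kit, with readings at 14, 24 and 48 h. Treated cells were compared with untreated control cells. Results are scored as (+) for an increase of about 50% and (++) for a larger rise.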

| SMILES | Activity (T-24 [1]) | viability at 100 µM (MDA-MB-231 [2]) [%] | Activity (HT-29 [3]) | IC50 (HT-29 [4]) [µM] | IC50 (MDA-MB-231 [5]) [µM] | viability at 100 µM (T-24 [6]) [%] | viability at 100 µM (HT-29 [7]) [%] | IC50 (T-24 [8]) [µM] | fold change (FC) (T-24 [1]) | viability at 72 h, up to 100 µM [9] [%] | fold change (FC) (HT-29 [3]) | viability at 72 h, up to 100 µM [10] [%] | fold change (FC) (MDA-MB-231 [11]) | Activity (MDA-MB-231 [11]) | Activity (HT-29 [12]) [%] |
| --- | --- | --- | --- | --- | --- | --- | --- | --- | --- | --- | --- | --- | --- | --- | --- |
| CCCCCCNc1nc(SCCCCC)nc2ncccc12 | inactive | < 45 | inactive | 18.4 | 9 | < 45 | < 45 | 18.5 | – | – | – | – | – | – | – |
| CCCCCNc1nc(NCCCCC)c2cccnc2n1 | – | < 45 | – | 0.58 | 1.2 | < 45 | < 45 | 0.7 | 4.4 | 100 | 0.9 | 54 | 2.8 | – | – |
| CCNc1nc(SCC)nc2ncccc12 | – | < 45 | inactive | 26.2 | 18.7 | < 45 | < 45 | 20.1 | 1.3 | – | – | – | 2 | – | – |
| CCCCNc1nc(SCCCC)nc2ncccc12 | – | < 45 | inactive | 13.6 | 8.4 | < 45 | < 45 | 10.6 | 3.7 | – | – | – | – | – | – |
| Cc1ccc(CNc2nc(NCc3ccc(C)cc3)c3cccnc3n2)cc1 | – | < 45 | inactive | 7.5 | 3.2 | < 45 | < 45 | 5 | 2.7 | 95 | – | 100 | 4 | – | – |
| CCCCCCNc1nc(NCCCCCC)c2cccnc2n1 | – | < 45 | – | 4.23 | 2.1 | < 45 | < 45 | 4.6 | – | – | – | – | – | – | – |
| COc1ccc(CNc2ccnc(NCc3ccc(OC)cc3)n2)cc1 | – | < 45 | – | 12.6 | 1.5 | < 45 | < 45 | 18.7 | 1.5 | 0 | 1.9 | – | 2.4 | – | – |
| CCCCNc1nc(SCC)nc2ncccc12 | – | < 45 | – | 25.3 | 9.2 | < 45 | < 45 | 20.9 | 1.5 | – | 1.2 | – | 2.2 | – | – |
| CCCCCCNc1nc(NCCCCCC)c2ccccc2n1 | inactive | < 45 | inactive | 5.81 | 7.56 | < 45 | < 45 | 23.3 | – | 2 | – | 0 | – | inactive | – |
| Cc1ccc(CNc2nc(NCc3ccc(C)cc3)c3ccccc3n2)cc1 | – | < 45 | – | 4.42 | 5.47 | < 45 | < 45 | 15.4 | 4.3 | 13 | 5.2 | 33 | – | inactive | – |
| CCCCNc1nc(SC(C)C)nc2ncccc12 | inactive | < 45 | inactive | 32.1 | 15.7 | < 45 | < 45 | 12.3 | – | – | – | – | 1.3 | – | – |
| CCCCNc1nc(NCCCC)c2ccccc2n1 | inactive | < 45 | – | 6.96 | 1.09 | < 45 | < 45 | 19.3 | – | 4 | 1.5 | 1 | – | inactive | – |
| c1ccc2c(CCNc3nc(NCCc4c[nH]c5ccccc45)c4cccnc4n3)c[nH]c2c1 | inactive | < 45 | – | 3 | 5.1 | < 45 | < 45 | 7.7 | – | 56 | 3 | – | – | inactive | 75 |
| Cc1ccc(CNc2ccnc(NCc3ccc(C)cc3)n2)cc1 | – | < 45 | – | 14.9 | 19.1 | < 45 | < 45 | 22.2 | 4.8 | 6 | 2 | 1 | 1.5 | – | – |
| Clc1ccc(CNc2nc(NCc3ccc(Cl)cc3)c3cccnc3n2)cc1 | – | < 45 | inactive | 15 | 8.3 | < 45 | < 45 | 11 | 1.9 | 0 | – | 100 | 1.3 | – | – |
| CCCCCCCNc1nc(SC(C)C)nc2ncccc12 | – | < 45 | inactive | 24.4 | 7 | < 45 | < 45 | 8 | 1.5 | – | – | – | – | – | – |
| c1ccc(CCNc2ccnc(NCCc3ccccc3)n2)cc1 | – | < 45 | inactive | 6.97 | 3.01 | < 45 | < 45 | 9.14 | 1.2 | 5 | – | 5 | 1.3 | – | – |
| Brc1ccc(CCNc2nc(NCCc3ccc(Br)cc3)c3cccnc3n2)cc1 | – | < 45 | – | 4.1 | 2.7 | < 45 | < 45 | 11.5 | 1.5 | 90 | 7.2 | 100 | – | inactive | – |
| CCCCCCNc1nc(SC(C)C)nc2ncccc12 | – | < 45 | – | 20.2 | 4.5 | < 45 | < 45 | 15.8 | 1.6 | – | – | – | 2.9 | – | – |
| Clc1ccc(CNc2ccnc(NCc3ccc(Cl)cc3)n2)cc1 | inactive | < 45 | – | 9.8 | 2 | < 45 | < 45 | 8.5 | – | 0 | 2.7 | – | 2.2 | – | – |
| Clc1ccc(CNc2nc(NCc3ccc(Cl)cc3)c3ccccc3n2)cc1 | – | < 45 | inactive | 5.89 | 4.26 | < 45 | < 45 | 6.41 | 2 | 0 | – | 0 | – | inactive | – |
| CCCNc1nc(NCCC)c2ccccc2n1 | – | < 45 | inactive | 18.9 | 4.43 | < 45 | < 45 | 28.9 | 2 | 0 | – | 66 | – | inactive | – |
| CCCCCCNc1nc(SCC)nc2ncccc12 | – | < 45 | – | 22.5 | 1.4 | < 45 | < 45 | 5.9 | 1.5 | – | 8.1 | – | 3.3 | – | 75 |
